The record followed here is ChEMBL document CHEMBL1135780, “6-Chloro-3-alkylamino-4H-thieno[3,2-e]-1,2,4-thiadiazine 1,1-dioxide derivatives potently and selectively activate ATP sensitive potassium channels of pancreatic beta-cells” (J Med Chem, 2002).

The structures appear in SMILES notation.

For data set [1], the species on record is Rattus norvegicus. Nature of the data set: Vasodilation effects on Wistar rat mesenteric arteries precontracted with phenylephrine. It counts as functional.
A short description of data set [2]: Partition coefficient (logP). It counts as physicochemical. The settings on record: octanol/water.
Data set [3] in a line: Oral bioavailability in rat (Sprague-Dawley). It counts as ADME, organism-based. The conditions noted are these: Sprague-Dawley, in vivo. In short, it runs like this:
(§1)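 Cassette dosing, two compounds per cassette, in Sprague–Dawley rats of about 180 g, n = 2. iv doses 0.5 or 0.89 mg/kg; oral doses 1.89 or 2.0 mg/kg. Vehicle 0.1 M potassium phosphate pH 8.0, or PEG 300 based. Heart-puncture sampling, one rat per point. Plasma levels by LC/MS/MS; noncompartmental analysis.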

For data set [4], the species on record is Rattus norvegicus. The data set is described as follows: Maximum reduction in plasma insulin in rat. It counts as functional. In short, it runs like this: (§2)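 Postprandial male Sprague–Dawley rats, 280–320 g, under Hypnorm/Dormicum at 37 °C. 3 mg/kg iv bolus over 20 s via jugular cannula (0.3 mg/kg for one compound), dissolved in 0.15% NaOH and saline. Blood taken every 5–10 min from 15 min pre- to 30 min postinjection. Plasma insulin by ELISA, as % reduction from pre-dose level. 2–4 animals.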

Data set [5] has as its target T1, Sulfonylurea receptor 1, Kir6.2 (Homo sapiens, UniProt Q09428+Q14654). The data set is described as follows: (§3) Inhibition of [3H]glibenclamide binding to HEK293 cells co-expressing human Sulfonylurea receptor SUR1 and Inward rectifier K+ channel Kir6.2 without ATP. It counts as cell-based.
The nature of data set [6]: Half life after oral administration to Sprague-Dawley rats. The conditions noted are these: rat, in vivo. It counts as ADME, organism-based. In short, it runs like this:
as §1

Data set [7] in a line: Acid dissociation constant was determined. It counts as ADME. In short, it runs like this: (§4)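 Potentiometric titration from pH 2 to 10.5 in 80% MeOH cosolvent. Three titrations on the same sample, with 0.15 M KCl added before the second. psKa values extrapolated to 0% cosolvent by Yasuda–Shedlovsky.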
The species entered for data set [8] is Rattus norvegicus. The data set is described as follows: Maximum change in MAP in rat. It counts as functional. In short, it runs like this: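 Anaesthetized male Sprague–Dawley rats given 3 mg/kg iv bolus (0.3 mg/kg for one compound) in 0.15% NaOH/saline via jugular cannula. Maximal percent change in mean arterial pressure over 5 min after dosing; mean ± SEM, 2–4 animals.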

Data set [9] relates to Beta-TC6. Nature of the data set: Ability to inhibit the release of insulin from the mouse beta-TC6 cell line. It counts as functional, cell-based. Summed up: (§5)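 βTC6 cells, 5 × 10⁴/well, grown 3 days in DMEM + 10% FCS, 11 mM glucose, 20 mM Hepes. Washed twice in NN buffer with 0.1% BSA, preincubated 60 min, then 3 h with 22 mM glucose, 0.1 mM IBMX and serial compound dilutions. Insulin in supernatant measured by in-house ELISA (guinea pig anti-insulin, rat insulin standard). Reference compound as positive control.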

Data set [10] is described as follows: (§6) LogD for water and octanol distribution coefficient at pH 7.4. It counts as physicochemical. Summed up:
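Three titrations on one sample, with 1.00 mL then 10.00 mL octanol added before the second and third. Aqueous pKa used in refinement; combined multiset gives LogD at pH 7.4.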

Data set [11] addresses T1, Sulfonylurea receptor 1, Kir6.2. Nature of the data set: Inhibition of [3H]glibenclamide binding to HEK293 cells co-expressing human Sulfonylurea receptor SUR1 and Inward rectifier K+ channel Kir6.2 at high affinity state with 2 mM MgATP. It counts as cell-based.
The target is the same in data set [12]. The data set is described as follows: Inhibition of [3H]glibenclamide binding to HEK293 cells co-expressing human Sulfonylurea receptor SUR1 and Inward rectifier K+ channel Kir6.2 at low affinity state with 2 mM MgATP. It counts as cell-based.
The species entered for data set [13] is Rattus norvegicus. Nature of the data set: Inhibition of glucose-stimulated insulin release from Wistar rat islets. It counts as functional. In short, it runs like this:
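Isolated rat islets held overnight in RPMI, 10% FCS, 11 mM glucose, then 10 islets/well overnight in DMEM, 10% FCS, 3 mM glucose. Run like the βTC6 assay (60 min NN buffer preincubation, 3 h with 22 mM glucose and serial dilutions) without IBMX. Insulin by in-house ELISA.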

Data set [14] in a line: Changes in potassium fluxes assessed in the glucose responsive insulin-producing murine cell line beta-TC3. It counts as functional, cell-based, Mus musculus. Summed up: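 βTC3 membrane potential read as DiBAC4(3) fluorescence at 0.01, 0.1, 1, 10 and 100 µM, four wells each. Signal normalized to each well's initial value and expressed as fractional fluorescence change over 45 min incubation. EC50 from four-parameter nonlinear fit; mean ± SEM of at least three independent experiments.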

For data set [15], the species on record is Rattus norvegicus. The data set is described as follows: Ability to relax phenylephrine-contracted rat aorta rings. It counts as functional.
The species named for data set [16] is Rattus norvegicus. Nature of the data set: Reduction in plasma insulin in 30 min post-injection in rat. Further details: concentration or dose not given beside the values. It counts as functional. Summed up:
as §2

The subject of data set [17] is Beta-TC6. The data set is described as follows: Percentage insulin release in vitro in beta-TC6 cells. It counts as functional. The conditions noted are these: Mus musculus. Summed up: as §5
Data set [18] deals with Beta-TC6. Nature of the data set: Maximum inhibition of glucose stimulated insulin release from mouse beta-TC6 cells at 10 uM in vitro. It counts as functional.
For data set [19], the system named is βTC6 cells (Mus musculus). Nature of the data set: Inhibition of glucose-stimulated insulin release from βTC6 cells.
Data set [20] concerns the target T1, Sulfonylurea receptor 1, Kir6.2. The description is as §3. It counts as cell-based. In short, it runs like this: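 Membranes from HEK293 cells stably expressing human SUR1/Kir6.2 (100 µg/mL protein) incubated 1 h at 37 °C with 1 nM [3H]glibenclamide in 30 mM HEPES pH 7.4, here without MgCl2 and ATP. Nonspecific binding with 10 µM glipizide. Rapid filtration, scintillation counting; IC50 by one- or two-site sigmoid nonlinear regression.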
This is another data set of the same source.

The species named for data set [21] is Rattus norvegicus. Nature of the data set: Effective concentration required for relaxation of the rat aorta rings. It counts as functional.
The species entered for data set [22] is Rattus norvegicus. The data set is described as follows: Effective concentration require for relaxation of rat aorta rings. It counts as functional.
Data set [23] is described as follows: as §6. It counts as physicochemical. Summed up: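 Octanol/water distribution measured by potentiometric titration, pH 10.5 to 2.0. Three titrations on one sample, with 1.00 mL then 10.00 mL octanol added before the second and third. Aqueous pKa used in refinement; combined multiset gives LogD at pH 7.4.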
The source holds these as a separate data set.

Data set [24] in a line: Compound was evaluated for physiochemical property pKa. It counts as physicochemical. Summed up:
as §4

T1 sequence (Q14654 whole entry): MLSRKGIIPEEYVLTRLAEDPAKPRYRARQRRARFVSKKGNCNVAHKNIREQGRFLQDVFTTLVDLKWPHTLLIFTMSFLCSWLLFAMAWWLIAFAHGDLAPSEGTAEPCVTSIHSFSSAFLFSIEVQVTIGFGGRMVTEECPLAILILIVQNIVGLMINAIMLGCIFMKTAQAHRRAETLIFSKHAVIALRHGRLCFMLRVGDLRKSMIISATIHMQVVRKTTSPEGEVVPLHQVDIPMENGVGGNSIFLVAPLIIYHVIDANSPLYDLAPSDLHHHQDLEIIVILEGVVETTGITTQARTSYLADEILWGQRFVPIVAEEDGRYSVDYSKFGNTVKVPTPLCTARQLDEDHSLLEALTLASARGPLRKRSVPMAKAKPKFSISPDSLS
T1 sequence (Q09428 whole entry): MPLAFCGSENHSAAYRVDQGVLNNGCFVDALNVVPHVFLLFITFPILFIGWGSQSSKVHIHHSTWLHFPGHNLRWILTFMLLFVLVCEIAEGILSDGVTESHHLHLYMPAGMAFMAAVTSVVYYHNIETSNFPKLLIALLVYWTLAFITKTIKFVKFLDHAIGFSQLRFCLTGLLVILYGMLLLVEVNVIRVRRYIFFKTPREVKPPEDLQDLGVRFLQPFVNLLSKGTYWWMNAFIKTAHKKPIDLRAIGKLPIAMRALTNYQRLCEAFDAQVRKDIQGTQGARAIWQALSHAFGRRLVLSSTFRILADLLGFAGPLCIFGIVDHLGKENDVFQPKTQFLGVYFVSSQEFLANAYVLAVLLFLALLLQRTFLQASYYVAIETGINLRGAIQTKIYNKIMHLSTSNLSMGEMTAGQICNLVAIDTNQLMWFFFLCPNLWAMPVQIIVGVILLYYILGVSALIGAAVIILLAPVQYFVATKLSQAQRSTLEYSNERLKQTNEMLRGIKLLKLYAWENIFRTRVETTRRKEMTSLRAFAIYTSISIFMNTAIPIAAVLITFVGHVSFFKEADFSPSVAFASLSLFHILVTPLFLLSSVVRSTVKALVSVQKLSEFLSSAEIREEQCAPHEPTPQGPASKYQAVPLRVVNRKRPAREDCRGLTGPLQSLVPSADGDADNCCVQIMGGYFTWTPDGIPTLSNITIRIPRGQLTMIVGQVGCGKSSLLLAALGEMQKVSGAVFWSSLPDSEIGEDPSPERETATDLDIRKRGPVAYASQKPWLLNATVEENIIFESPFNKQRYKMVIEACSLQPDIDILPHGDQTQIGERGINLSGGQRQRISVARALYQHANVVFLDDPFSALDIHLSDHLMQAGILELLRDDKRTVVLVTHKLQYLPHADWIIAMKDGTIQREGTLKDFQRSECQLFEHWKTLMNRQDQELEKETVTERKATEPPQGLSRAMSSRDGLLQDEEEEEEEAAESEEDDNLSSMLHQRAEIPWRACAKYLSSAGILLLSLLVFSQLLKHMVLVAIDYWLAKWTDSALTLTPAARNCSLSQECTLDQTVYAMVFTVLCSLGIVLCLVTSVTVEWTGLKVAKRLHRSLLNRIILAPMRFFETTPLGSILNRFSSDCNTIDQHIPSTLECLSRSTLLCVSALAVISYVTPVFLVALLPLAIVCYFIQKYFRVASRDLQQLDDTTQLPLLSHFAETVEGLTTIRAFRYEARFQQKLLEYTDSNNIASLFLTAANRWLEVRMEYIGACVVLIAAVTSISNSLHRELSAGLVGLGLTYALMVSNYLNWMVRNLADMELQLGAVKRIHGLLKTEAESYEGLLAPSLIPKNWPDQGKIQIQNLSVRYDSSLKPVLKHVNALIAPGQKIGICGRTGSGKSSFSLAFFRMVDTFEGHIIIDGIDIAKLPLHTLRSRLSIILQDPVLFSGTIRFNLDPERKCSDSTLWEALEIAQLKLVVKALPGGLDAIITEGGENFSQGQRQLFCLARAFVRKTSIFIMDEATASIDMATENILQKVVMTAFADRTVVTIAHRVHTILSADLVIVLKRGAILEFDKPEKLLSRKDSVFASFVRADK

One may read the EC50 as the concentration that produces a half-maximal response. What is called logP is a log measure of how a compound divides between an organic and an aqueous phase. By bioavailability is commonly meant the share of a dose that reaches the circulation, judged against a reference dose that is usually intravenous. By IC50 is commonly meant the point on the concentration scale where inhibition reaches its midpoint. As a reminder, the half-life is how long it takes for the measured level to halve. The term pKa denotes the pH at which an ionisable group is half protonated. By logD is commonly meant the decadic logarithm of the distribution of all forms, ionised or not, between an organic phase and buffer at a given pH. As a reminder, the Emax is the size of the effect at its maximum, as opposed to the concentration needed. Take `CC(C)NC1=NS(=O)(=O)c2sc(Cl)cc2N1`: the figures for the concentration for a half-maximal effect (EC50) (in the data set listed under Rattus norvegicus [1]; in data set [14]; in the data set listed under Rattus norvegicus [15]) were 6.2 µM, 0.6 µM and 266 µM, respectively. The compound also yielded a logP in data set [2] of 1.84. The bioavailability in data set [3] came to 65%. For the same compound, the Reduction in the data set listed under Rattus norvegicus [4] and in the data set filed under Rattus norvegicus [16] was 96% throughout. Besides, the IC50 stood at 554 µM in data set [5]; 0.23 µM with Beta-TC6 [9]; 0.34 µM in data set [11]; 187 µM in [12]; 0.18 µM in the data set listed under Rattus norvegicus [13]. In [6], this compound registered a half-life of 2.73 h. The pKa in data set [7] turned out to be 8.35. In addition, in the data set filed under Rattus norvegicus [8], the Change is -19%. This compound also returned a log distribution coefficient (logD) in data set [10] of 1.63. This compound also returned an Emax in the data set with Beta-TC6 [17] of 85%.

With `CCCNC1=NS(=O)(=O)c2sc(Cl)cc2N1`, the EC50 stood at 23.3 µM in the data set filed under Rattus norvegicus [1], 2 µM in data set [14] and 64.7 µM in the data set listed under Rattus norvegicus [15]. Besides, the lipophilicity (logP) in [2] is 2.49. The same compound had a bioavailability in data set [3] of 69%. Moreover, the Reduction was found to be 100% in the data set filed under Rattus norvegicus [4] and 16% in the data set filed under Rattus norvegicus [16]. Besides, the concentration for half-maximal inhibition (IC50) was found to be 924 µM in data set [5]; 2.4 µM in the data set with Beta-TC6 [9]; 2.27 µM in data set [11]; 584 µM in [12]; 0.7 µM in the data set filed under Rattus norvegicus [13]. In data set [6], this compound displayed a half-life of 1.2 h. Besides, the Emax at 10 µM in the data set on Beta-TC6 [18] amounted to 65%. This compound came in with a pKa in data set [7] of 8.23. In the data set listed under Rattus norvegicus [8], the Change was found to be 13%. Moreover, the logD in data set [10] came out at 2.42. In the data set with Beta-TC6 [17], this compound had a maximal response (Emax) of 65%.

As to `CC[C@@H](C)NC1=NS(=O)(=O)c2sc(Cl)cc2N1`, the bioavailability in [3] came out at 90%. Besides, the Reduction was 97% in the data set listed under Rattus norvegicus [4] and 94% in the data set filed under Rattus norvegicus [16]. The Emax (in data set [19]; with Beta-TC6 [17]) was 82% throughout. Further, in data set [6], the half-life stood at 2.72 h. Moreover, the pKa in data set [7] worked out at 8.54. The IC50 in [20] is 487 µM; in the data set on Beta-TC6 [9], 0.24 µM; in [11], 0.64 µM; in data set [12] it was 224 µM; in the data set filed under Rattus norvegicus [13] it was 0.06 µM. Further, the Change in the data set listed under Rattus norvegicus [8] is reported as -17%. Also, the EC50 is 0.3 µM in data set [14] and 70 µM in the data set listed under Rattus norvegicus [15].

As for `CC[C@H](C)NC1=NS(=O)(=O)c2sc(Cl)cc2N1`, the results for the concentration giving a half-maximal response (EC50) (in the data set filed under Rattus norvegicus [1]; in [14]; in the data set filed under Rattus norvegicus [15]) were 19.2 µM, 0.8 µM and 51 µM, respectively. The compound further came in with a bioavailability in data set [3] of 49%. Also, the Reduction in the data set listed under Rattus norvegicus [4] amounted to 96%; in the data set listed under Rattus norvegicus [16], 94%. In [6], the half-life was 0.967 h. In data set [7], this compound had a pKa of 8.42. Moreover, the IC50 stood at 420 µM in data set [20]; 0.41 µM in the data set on Beta-TC6 [9]; 0.46 µM in data set [11]; 309 µM in data set [12]; 0.07 µM in the data set filed under Rattus norvegicus [13]. Moreover, the Change in the data set listed under Rattus norvegicus [8] is on record as -7%. Further, the Emax with Beta-TC6 [17] turned out to be 79%.

In the data set with Beta-TC6 [18], `CCNC1=NS(=O)(=O)c2sc(Cl)cc2N1` yielded an Emax at 10 µM of 74%. Besides, the 50% effective concentration (EC50) in the data set filed under Rattus norvegicus [21] came to 136 µM; in data set [14] it was 9 µM; in the data set filed under Rattus norvegicus [15], 136 µM. In the data set with Beta-TC6 [9], this compound showed a concentration for half-maximal inhibition (IC50) of 1.9 µM.

In the data set with Beta-TC6 [18], `CCCCNC1=NS(=O)(=O)c2sc(Cl)cc2N1` registered an Emax at 10 µM of 66%. In addition, the EC50 in the data set listed under Rattus norvegicus [21] is 13.4 µM; in data set [14], 0.6 µM; in the data set filed under Rattus norvegicus [15] it was 13.4 µM. Moreover, it took 1.39 µM to reach half-maximal inhibition with Beta-TC6 [9] (IC50).

Turning to `CNC1=NS(=O)(=O)c2sc(Cl)cc2N1`, the figures for the EC50 (in the data set filed under Rattus norvegicus [22]; in data set [14]; in the data set listed under Rattus norvegicus [15]) were 17.3 µM, > 100 µM and 17.3 µM, respectively. Also, in the data set on Beta-TC6 [18], the Emax at 10 µM worked out at 35%. Moreover, the IC50 in the data set with Beta-TC6 [9] turned out to be 21.2 µM.

In data set [2], `CCC(C)CNC1=NS(=O)(=O)c2sc(Cl)cc2N1` (racemic) came in with a logP of 3.17. Moreover, the maximum response (Emax) at 10 µM with Beta-TC6 [18] is 48%. In addition, the pH-dependent lipophilicity (logD) in data set [23] came out at 3.14. The compound further registered an IC50 in the data set with Beta-TC6 [9] of 0.15 µM. In [24], the pKa came to 8.29. In addition, the EC50 in data set [14] amounted to 20 µM; in the data set filed under Rattus norvegicus [15], 20.5 µM.
